The results in this text go back to ChEMBL document CHEMBL1153853, “Colon-specific mutual amide prodrugs of 4-aminosalicylic acid for their mitigating effect on experimental colitis in rats” (Eur J Med Chem, 2009).

For data set [1], the species on record is Rattus norvegicus. The experiment in a line: Antiinflammatory activity against TNBS-induced Wistar rat colitis model assessed as decrease in severity of inflammation treated rectally 3 days after TNBS induction measured on day 7. As to conditions: in the assay text read “treated orally” for “treated rectally”. The data set is classed as functional, organism-based. In a few lines: (§1)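 TNBS colitis in Wistar rats (100 mg/kg in 50% ethanol, intrarectal, 48 h fast), left untreated 3 days before dosing, vehicle 1% carboxymethylcellulose. Weight loss, stool consistency and rectal bleeding scored daily over 11 days; the daily clinical activity score is the average of the three, 0 (healthy) to 4 (maximal colitis); mean of six rats.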

Data set [2] relates to Rattus norvegicus. The experiment in a line: Antiinflammatory activity against TNBS-induced Wistar rat colitis model assessed as decrease in ratio of colon to body weight treated po 3 days after TNBS induction for 8 days measured after 24 hrs of last treatment. The data set is classed as functional. In a few lines:
(§2)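 Wistar rats (200–250 g, 12–15 weeks, n = 6/group), fasted 48 h, given TNBS 100 mg/kg in 50% ethanol (500 µl) intrarectally 8 cm via catheter under light ether; untreated 3 days, then dosed (controls got 1% carboxymethylcellulose); 11-day study. Sacrificed 24 h after last dose under isoflurane; 8 cm colon excised, colon/body weight ratio taken; mean of six.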

A short description of data set [3]: Half life in rat fecal matter assessed as release of 4-aminosalicylic acid. The data set is classed as ADME, tissue-based, Feces. As to conditions: in vitro. In a few lines: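 Prodrug in phosphate buffer pH 7.4 (250 µg/ml, diluted to 50 µg/ml in 5 ml) added to 1 g fresh rat feces; incubated 37 °C anaerobically in a CO2 incubator for up to 20 h. Remaining prodrug read by UV at 255 nm (4AP) or 290 nm (4AT) against calibration curves; first-order fits, triplicate, mean K.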

Data set [4] is filed under the species Rattus norvegicus. As to the kind of experiment: Antiinflammatory activity against TNBS-induced Wistar rat colitis model assessed as decrease in ratio of colon to body weight treated rectally 3 days after TNBS induction for 8 days measured after 24 hrs of last treatment. Format: functional, organism-based. The settings on record: in the assay text read “treated orally” for “treated rectally”. An outline of the steps:
as §2

Data set [5] relates to Rattus norvegicus. The experiment in a line: Antiinflammatory activity against TNBS-induced Wistar rat colitis model assessed as decrease in severity of inflammation treated po 3 days after TNBS induction measured on day 7. Format: functional, organism-based. An outline of the steps:
as §1

Data set [6] concerns Rattus norvegicus. As to the kind of experiment: Antiinflammatory activity against TNBS-induced po dosed Wistar rat colitis model assessed as inhibition of MPO activity in neutrophils per 100 mg of tissue. Format: functional. In a few lines:
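Colonic tissue from TNBS-colitis rats given oral treatment; MPO measured by the Krawisz method, one unit degrading […] hydrogen peroxide at 25 °C; reported as mU per 100 mg wet tissue.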

Data set [7] is described as follows: Aqueous solubility of the compound. The data set is classed as physicochemical. As to conditions: water (aqueous). In a few lines:
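Solubility in distilled water at room temperature (25 ± 1 °C).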

Data set [8] can be described thus: Stability assessed as half life in hydrochloric acid buffer at pH 1.2. The data set is classed as physicochemical. In a few lines:
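10 mg prodrug in 900 ml HCl buffer pH 1.2 (0.05 M, ionic strength 0.5 set with KCl) at 37 ± 1 °C for 10 h. Remaining prodrug followed by UV at 251 and 285 nm; first-order kinetics, triplicate.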

Data set [9] can be described thus: Partition coefficient, log p in n-octanol/phosphate buffer at pH 7.4. The data set is classed as physicochemical. In a few lines: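 Partitioning between n-octanol and phosphate buffer pH 7.4 at 25 ± 1 °C.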
Another data set concerns Liver. The experiment in a line: Toxicity in rat liver. Format: tissue-based. The settings on record: in vivo.
A short description of data set [10]: Stability assessed as half life in phosphate buffer at pH 7.4. Format: physicochemical. In a few lines: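 Same set-up in phosphate buffer pH 7.4 (0.05 M, ionic strength 0.5 with KCl), 37 ± 1 °C, 10 h. Remaining prodrug read by UV at 255 and 290 nm; first-order kinetics, triplicate.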
Data set [11] concerns Rattus norvegicus. The experiment in a line: Ulcerogenic effect in rat colon assessed as ulcer index at 2258.01 mg/kg by Rainsford's cold stress method. The settings on record: in vivo. Further details: dose 2258.01 mg/kg. Format: toxicity, organism-based.
Data set [12] deals with Rattus norvegicus. As to the kind of experiment: Half life in TNBS-induced po dosed Wistar rat colitis model assessed as assessed as release of 4-aminosalicylic acid. Format: ADME, organism-based. The settings on record: in vivo.
For a further data set, the system named is Pancreas. The experiment in a line: Toxicity in rat pancreas. Format: tissue-based. The settings on record: in vivo.
Data set [13] concerns Rattus norvegicus. The experiment in a line: Ulcerogenic effect in rat colon assessed as ulcer index at 2263.75 mg/kg by Rainsford's cold stress method. The data set is classed as toxicity, organism-based. Details: dose 2263.75 mg/kg. As to conditions: in vivo.
The test system of data set [14] is Rattus norvegicus. As to the kind of experiment: Ulcerogenic effect in rat colon assessed as ulcer index at 1154.30 mg/kg by Rainsford's cold stress method. The settings on record: in vivo, 1154.3 mg/kg. Details: dose 1154.3 mg/kg. Format: toxicity, organism-based.
The species entered for data set [15] is Rattus norvegicus. The experiment in a line: Antiinflammatory activity against TNBS-induced Wistar rat colitis model assessed as decrease in severity of inflammation treated rectally 3 days after TNBS induction for 8 days measured after 24 hrs of last treatment. Format: functional, organism-based. In a few lines: as §1
Data set [16] relates to Rattus norvegicus. The experiment in a line: Inhibition of TNBS-induced morphological change in rectaly administered Wistar rat colon. The data set is classed as functional, organism-based.
In data set [17] the test system is Rattus norvegicus. As to the kind of experiment: Half life in TNBS-induced po dosed Wistar rat colitis model assessed as assessed as release of 5-aminosalicylic acid. The data set is classed as ADME, organism-based. As to conditions: in vivo.
In data set [18] the test system is Rattus norvegicus. The experiment in a line: Ulcerogenic effect in rat colon assessed as ulcer index at 3000 mg/kg by Rainsford's cold stress method. As to conditions: in vivo. The data set is classed as toxicity, organism-based. Further details: dose 3000 mg/kg.

Active and inactive are the calls of the source. The rule behind the calls is not given here.

On to `Nc1ccc(C(=O)N[C@@H](Cc2c[nH]c3ccccc23)C(=O)[O-])c(O)c1.[Na+]`, for which the result in the data set filed under Rattus norvegicus [1], in the data set listed under Rattus norvegicus [4] and with Rattus norvegicus [5] was Active. In addition, the Ratio with Rattus norvegicus [2] is 0.0071. For the same compound, the t1/2 in data set [3] came to 5.72 h; in the data set with Rattus norvegicus [12], 6 h. The values for the Activity with Rattus norvegicus [6], in the data set with Liver and in the data set with Pancreas were 49.24 mU, “Non-toxic” and “Non-toxic”, respectively. This compound had a solubility in data set [7] of 260 mg/mL. The half-life in data set [8] and in data set [10] was above 10 h in each case. In data set [9], this compound gave a log distribution coefficient (logD) of -0.19. For the same compound, the UI in the data set on Rattus norvegicus [11] turned out to be 8.4.

In the case of `Nc1ccc(C(=O)N[C@H](Cc2ccccc2)C(=O)[O-])c(O)c1.[Na+]`, the outcome in the data set filed under Rattus norvegicus [1], in the data set listed under Rattus norvegicus [4] and with Rattus norvegicus [5] was Active. Also, in the data set on Rattus norvegicus [2], the Ratio is 0.0073. For the same compound, the results for the t1/2 (in [3]; in the data set with Rattus norvegicus [12]) were 6.87 h and 6 h, respectively. Also, the UI in the data set with Rattus norvegicus [13] stood at 6. In addition, the Activity in the data set on Rattus norvegicus [6] is reported as 46.57 mU; in the data set with Liver it was “Non-toxic”; with Pancreas it was “Non-toxic”. The compound also showed a solubility in data set [7] of 330 mg/mL. For the same compound, the half-life in data set [8] and in data set [10] was above 10 h in each case. The compound further came in with a logD in data set [9] of -0.21.

Turning to `Nc1ccc(C(=O)O)c(O)c1` [AMINOSALICYLIC ACID], the outcome in the data set filed under Rattus norvegicus [1], in the data set filed under Rattus norvegicus [4] and with Rattus norvegicus [5] was Active. The Activity with Rattus norvegicus [6] is on record as 70.51 mU. In data set [9], this compound displayed a log distribution coefficient (logD) of 1.01. Also, the UI in the data set with Rattus norvegicus [14] is recorded as 69.61.

With `N[C@H](Cc1ccccc1)C(=O)O` [D-PHENYLALANINE], the result in the data set listed under Rattus norvegicus [1], in the data set listed under Rattus norvegicus [4], in the data set on Rattus norvegicus [5], in the data set filed under Rattus norvegicus [15] and in the data set on Rattus norvegicus [16] was Active. In addition, the Activity in the data set with Rattus norvegicus [6] is listed as 61.43 mU.

As for `Nc1ccc(O)c(C(=O)O)c1` [MESALAMINE], the outcome in the data set listed under Rattus norvegicus [1] and in the data set on Rattus norvegicus [5] was Active. Moreover, the Activity with Rattus norvegicus [6] is 60.85 mU. The UI in the data set on Rattus norvegicus [14] amounted to 60.03.

As to `Nc1ccc(S(=O)(=O)Nc2ccccn2)cc1` [SULFAPYRIDINE], in the data set with Rattus norvegicus [17], the t1/2 stood at 2 h.

For the compound `O=C(O)c1cc(/N=N/c2ccc(S(=O)(=O)Nc3ccccn3)cc2)ccc1O` [SULFASALAZINE], the result in the data set listed under Rattus norvegicus [1] and in the data set on Rattus norvegicus [5] was Active. Moreover, the t1/2 with Rattus norvegicus [17] amounted to 2 h. The Activity in the data set on Rattus norvegicus [6] was 46.63 mU. The UI in the data set with Rattus norvegicus [18] is reported as 5.83.

`N[C@@H](Cc1c[nH]c2ccccc12)C(=O)O` [TRYPTOPHAN]: the result in the data set listed under Rattus norvegicus [1], in the data set filed under Rattus norvegicus [4], in the data set on Rattus norvegicus [5], in the data set listed under Rattus norvegicus [15] and in the data set on Rattus norvegicus [16] was Active. Moreover, the Activity with Rattus norvegicus [6] amounted to 72.25 mU.

In general, solubility refers to how much of the substance goes into solution per volume. Read a low solubility as a poorly soluble substance. In general, half-life refers to how long it takes for the measured level to halve. For orientation: logD means the decadic logarithm of the distribution of all forms, ionised or not, between an organic phase and buffer at a given pH. Low values mean lower lipophilicity, high ones higher lipophilicity.
